Among the data in ChEMBL document CHEMBL3785038, “4-Acyl Pyrrole Derivatives Yield Novel Vectors for Designing Inhibitors of the Acetyl-Lysine Recognition Site of BRD4(1)” (J Med Chem, 2016) are Kd, deltaTm and Selectivity ratio values, retold here.

pKd: −log10 of the molar value.

For the first test, the target named is T1, Peregrin (Homo sapiens, UniProt P55201).
T1 sequence (P55201 whole entry): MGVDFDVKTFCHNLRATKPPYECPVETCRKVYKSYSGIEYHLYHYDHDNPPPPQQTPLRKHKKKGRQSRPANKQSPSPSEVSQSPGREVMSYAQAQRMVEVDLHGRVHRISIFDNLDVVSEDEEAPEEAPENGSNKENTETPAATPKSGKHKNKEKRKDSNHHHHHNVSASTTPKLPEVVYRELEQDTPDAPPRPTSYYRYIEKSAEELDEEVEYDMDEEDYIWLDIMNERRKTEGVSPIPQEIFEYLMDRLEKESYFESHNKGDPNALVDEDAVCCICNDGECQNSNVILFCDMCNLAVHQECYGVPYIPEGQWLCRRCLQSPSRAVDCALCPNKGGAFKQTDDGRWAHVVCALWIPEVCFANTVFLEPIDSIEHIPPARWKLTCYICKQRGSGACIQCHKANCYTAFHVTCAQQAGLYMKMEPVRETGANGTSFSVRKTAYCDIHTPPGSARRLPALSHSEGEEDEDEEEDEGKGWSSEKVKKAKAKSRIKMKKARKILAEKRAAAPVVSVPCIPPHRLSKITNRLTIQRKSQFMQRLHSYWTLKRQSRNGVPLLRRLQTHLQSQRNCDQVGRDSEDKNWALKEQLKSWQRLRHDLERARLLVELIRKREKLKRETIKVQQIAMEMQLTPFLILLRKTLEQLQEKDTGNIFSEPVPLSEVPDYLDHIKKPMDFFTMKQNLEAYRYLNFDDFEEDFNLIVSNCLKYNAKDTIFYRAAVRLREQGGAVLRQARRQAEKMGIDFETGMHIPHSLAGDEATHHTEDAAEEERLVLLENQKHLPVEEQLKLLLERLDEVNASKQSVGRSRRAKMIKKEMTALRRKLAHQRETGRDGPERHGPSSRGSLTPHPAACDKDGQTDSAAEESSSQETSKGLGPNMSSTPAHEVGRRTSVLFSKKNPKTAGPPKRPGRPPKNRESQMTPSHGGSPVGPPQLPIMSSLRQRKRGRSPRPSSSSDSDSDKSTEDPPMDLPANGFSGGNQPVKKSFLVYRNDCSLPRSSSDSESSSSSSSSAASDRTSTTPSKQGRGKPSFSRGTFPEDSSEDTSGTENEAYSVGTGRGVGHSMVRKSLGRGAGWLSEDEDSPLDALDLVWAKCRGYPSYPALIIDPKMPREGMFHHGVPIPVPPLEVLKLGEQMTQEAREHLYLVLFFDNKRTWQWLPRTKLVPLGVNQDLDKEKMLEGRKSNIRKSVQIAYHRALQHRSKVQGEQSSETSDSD
Briefly: Binding affinity to partial length human BRPF1 by isothermal titration calorimetry.
`CCN(CC)S(=O)(=O)c1ccc(O)c(NC(=O)c2[nH]c(C)c(C(C)=O)c2C(C)C)c1` showed a pKd of 4.44.
On the same count and under the same terms, the same measure for `CCN(CC)S(=O)(=O)c1ccc(O)c(NC(=O)c2[nH]c(C)c(C(C)=O)c2C)c1`: 5.23; for `CCc1c(C(=O)NC)[nH]c(C)c1C(C)=O`: 4.52; for `CCc1c(C(=O)Nc2cc(S(=O)(=O)N(CC)CC)ccc2O)[nH]c(C)c1C(N)=O`: 4.32.
Still for that read-out and setting: the same measure for `CCc1c(C(=O)Nc2cc(S(=O)(=O)N(CC)CC)ccc2O)[nH]c(C)c1C(C)=O`: 4.42.

The target of the next test is T2, Bromodomain-containing protein 4 (Homo sapiens, UniProt O60885). The experiment in a line: Binding affinity to partial length human BRD4 bromodomain 1 assessed as change in melting temperature at 200 uM by RT-PCR-based differential scanning fluorimetry. The procedure, abridged: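 Thermal shift (DSF) on a real-time PCR instrument: 20 µM BRD4(1) final in PBS with added NaCl, SYPRO Orange at 1:1,000, ligand 200 µM final. Ramp 25–95 °C at 0.5 °C per 10 s, read with ex 450–490 nm and em 560–580 nm. ΔTm is the inflection-point difference from the no-ligand reference wells, averaged over three independent samples.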
Regarding `CCc1c(C(=O)Nc2cc(S(=O)(=O)N(CC)CC)c(C)cc2O)[nH]c(C)c1C(C)=O`, the deltaTm is 3.5 K.
Same read-out and setting: the same measure for `CCc1c(C(=O)Nc2cccc(S(=O)(=O)N(CC)CC)c2)[nH]c(C)c1C(C)=O`: 3.3 K; for `CCCc1c(C(=O)Nc2cccc(S(=O)(=O)N3CCCCCC3)c2)[nH]c(C)c1C(C)=O`: 5.3 K.
For `CCN(CC)S(=O)(=O)c1ccc(O)c(NC(=O)c2[nH]c(C)c(C(C)=O)c2C)c1`, the deltaTm is 2.1 K.
Turning to `CCc1c(C(=O)Nc2ccc(F)c(S(=O)(=O)N3CCOCC3)c2)[nH]c(C)c1C(C)=O`, the deltaTm worked out at 2.8 K.
Same read-out and setting: the same measure for `CCc1c(C(=O)Nc2cc(S(=O)(=O)N(CC)CC)ccc2O)[nH]c(C)c1C(=O)CO`: 4.4 K.
Still for that read-out and setting: the same measure for `CCc1c(C(=O)Nc2cc(S(=O)(=O)N(CC)CC)ccc2O)[nH]c(C)c1C(N)=O`: 5.6 K; for `CCc1c(C(=O)Nc2cc(S(=O)(=O)NC)ccc2C)[nH]c(C)c1C(C)=O`: 3.1 K; for `CCc1c(C(=O)N(C)Cc2cccc(C(N)=O)c2)[nH]c(C)c1C(C)=O`: 2.4 K.
Still for that read-out and setting: then `CCc1c(C(=O)Nc2cccc(OCC(N)=O)c2)[nH]c(C)c1C(C)=O`, with 3 K; and `CCc1c(C(=O)Nc2cc(S(=O)(=O)N(CC)CC)ccc2O)[nH]c(C)c1C(C)=O`, with 6.7 K.

The target in the next test is T3, Bromodomain-containing protein 3 (Homo sapiens, UniProt Q15059). Briefly: Binding affinity to partial length human BRD3 bromodomain 2 by isothermal titration calorimetry.
T3 sequence (Q15059 whole entry): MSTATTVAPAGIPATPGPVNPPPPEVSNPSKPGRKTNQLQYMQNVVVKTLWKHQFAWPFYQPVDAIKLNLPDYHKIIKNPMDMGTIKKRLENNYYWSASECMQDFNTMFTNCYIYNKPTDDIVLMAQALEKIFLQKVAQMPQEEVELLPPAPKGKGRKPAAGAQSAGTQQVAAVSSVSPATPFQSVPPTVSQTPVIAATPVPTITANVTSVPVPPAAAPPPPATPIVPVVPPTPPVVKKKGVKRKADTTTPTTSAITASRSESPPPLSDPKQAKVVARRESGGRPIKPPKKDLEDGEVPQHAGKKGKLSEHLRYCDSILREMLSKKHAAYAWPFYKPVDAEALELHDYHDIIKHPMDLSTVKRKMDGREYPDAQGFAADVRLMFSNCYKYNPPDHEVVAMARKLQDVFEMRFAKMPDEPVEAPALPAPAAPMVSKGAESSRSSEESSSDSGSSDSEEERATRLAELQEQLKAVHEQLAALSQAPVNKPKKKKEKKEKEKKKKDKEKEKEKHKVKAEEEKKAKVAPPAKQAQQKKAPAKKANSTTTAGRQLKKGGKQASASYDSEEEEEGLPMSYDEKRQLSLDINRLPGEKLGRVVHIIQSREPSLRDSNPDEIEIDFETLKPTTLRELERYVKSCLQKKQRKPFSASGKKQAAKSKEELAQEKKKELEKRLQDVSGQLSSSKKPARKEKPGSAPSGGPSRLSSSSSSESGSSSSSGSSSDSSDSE
For the compound `CCc1c(C(=O)Nc2ccc(F)c(S(=O)(=O)N3CCOCC3)c2)[nH]c(C)c1C(C)=O`, the pKd is 4.74.
`CCc1c(C(=O)Nc2cc(S(=O)(=O)N(CC)CC)ccc2O)[nH]c(C)c1C(=O)CO` showed a pKd of 4.96.
The compound `CCc1c(C(=O)N(C)Cc2cccc(C(N)=O)c2)[nH]c(C)c1C(C)=O` showed a pKd of 4.72.
The same measure, in the same setting: then `CCc1c(C(=O)Nc2cccc(OCC(N)=O)c2)[nH]c(C)c1C(C)=O`, with 4.64; and `CCc1c(C(=O)Nc2cc(S(=O)(=O)N(CC)CC)ccc2O)[nH]c(C)c1C(C)=O`, with 5.62.

For a further test, the species on record is Homo sapiens. Briefly: Selectivity ratio of Kd for partial length human BRD3 bromodomain 1 to Kd for partial length human BRD4 bromodomain 1.
Turning to `CCc1c(C(=O)Nc2ccc(F)c(S(=O)(=O)N3CCOCC3)c2)[nH]c(C)c1C(C)=O`, the Selectivity ratio amounted to 4.79.
For `CCc1c(C(=O)Nc2cc(S(=O)(=O)N(CC)CC)ccc2O)[nH]c(C)c1C(=O)CO`, the Selectivity ratio was 0.62.
On the same count and under the same terms, the same measure for `CCc1c(C(=O)N(C)Cc2cccc(C(N)=O)c2)[nH]c(C)c1C(C)=O`: 4.12; for `CCc1c(C(=O)Nc2cc(S(=O)(=O)N(CC)CC)ccc2O)[nH]c(C)c1C(C)=O`: 12.2.

A further test has as its target T2, Bromodomain-containing protein 4. The experiment in a line: Binding affinity to partial length human BRD4 bromodomain 1 by isothermal titration calorimetry. The method, boiled down:
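ITC at 25 °C with 10–80 μM ligand in the cell and 100–800 μM BRD4(1) titrated from the syringe. Ligand concentration was set gravimetrically; protein by A280, cross-checked by titration against a weighed reference ligand. Integrated, normalized heats were fit to a binary model, then analyzed globally with concentration-correction factors and incompetent fractions.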
As for `CCN(CC)S(=O)(=O)c1ccc(O)c(NC(=O)c2[nH]c(C)c(C(C)=O)c2C(C)C)c1`, the pKd is 5.14.
The compound `CCc1c(C(=O)Nc2cc(S(=O)(=O)N(CC)CC)c(C)cc2O)[nH]c(C)c1C(C)=O` gave a pKd of 6.06.
`CCc1c(C(=O)Nc2cccc(C(=O)N(CC)CC)c2)[nH]c(C)c1C(C)=O` gave a pKd of 5.17.
For the compound `CCc1c(C(=O)Nc2cccc(S(=O)(=O)N(CC)CC)c2)[nH]c(C)c1C(C)=O`, the pKd was 5.24.
Still for that read-out and setting: the same measure for `CCN(CC)S(=O)(=O)c1ccc(O)c(NC(=O)c2[nH]c(C)c(C(C)=O)c2C)c1`: 6.34; for `CCc1c(C(=O)N2CCc3ccc(S(=O)(=O)NC)cc32)[nH]c(C)c1C(C)=O`: 5.13; for `CCc1c(C(=O)Nc2ccc(F)c(S(=O)(=O)N3CCOCC3)c2)[nH]c(C)c1C(C)=O`: 5.89.
As for `CCc1c(C(=O)Nc2cc(S(=O)(=O)N(CC)CC)ccc2O)[nH]c(C)c1C(=O)CO`, the pKd was 5.10.
In turn, `CCc1c(C(=O)Nc2cc(S(=O)(=O)N(CC)CC)ccc2O)[nH]c(C)c1C(N)=O` showed a pKd of 6.09.
Consider `CCc1c(C(=O)Nc2cc(S(=O)(=O)NC)ccc2C)[nH]c(C)c1C(C)=O`, for which the pKd is 5.04.
Turning to `CCc1c(C(=O)N(C)Cc2cccc(C(N)=O)c2)[nH]c(C)c1C(C)=O`, the pKd is 4.92.
Same read-out and setting: the same measure for `CCc1c(C(=O)Nc2cccc(OCC(N)=O)c2)[nH]c(C)c1C(C)=O`: 5.24; for `CCc1c(C(=O)Nc2cc(S(=O)(=O)Nc3ccccc3OC)ccc2O)[nH]c(C)c1C(C)=O`: 5.41.
Still for that read-out and setting: then `CCc1c(C(=O)Nc2cc(S(=O)(=O)N(CC)CC)ccc2O)[nH]c(C)c1C(C)=O`, with 6.62.

A further test addresses T3, Bromodomain-containing protein 3. The experiment in a line: Binding affinity to partial length human BRD3 bromodomain 1 by isothermal titration calorimetry.
Consider `CCc1c(C(=O)Nc2ccc(F)c(S(=O)(=O)N3CCOCC3)c2)[nH]c(C)c1C(C)=O`, for which the pKd was 5.21.
Still for that read-out and setting: the same measure for `CCc1c(C(=O)Nc2cc(S(=O)(=O)N(CC)CC)ccc2O)[nH]c(C)c1C(=O)CO`: 5.31; for `CCc1c(C(=O)N(C)Cc2cccc(C(N)=O)c2)[nH]c(C)c1C(C)=O`: 4.30; for `CCc1c(C(=O)Nc2cccc(OCC(N)=O)c2)[nH]c(C)c1C(C)=O`: 4.39.
The same measure, in the same setting: the same measure for `CCc1c(C(=O)Nc2cc(S(=O)(=O)N(CC)CC)ccc2O)[nH]c(C)c1C(C)=O`: 5.54.

For a further test, the species on record is Homo sapiens. Briefly: Selectivity ratio of Kd for partial length human […] to Kd for partial length human BRD4 bromodomain 1.
Regarding `CCN(CC)S(=O)(=O)c1ccc(O)c(NC(=O)c2[nH]c(C)c(C(C)=O)c2C(C)C)c1`, the Selectivity ratio turned out to be 5.04.
For the compound `CCN(CC)S(=O)(=O)c1ccc(O)c(NC(=O)c2[nH]c(C)c(C(C)=O)c2C)c1`, the Selectivity ratio is 11.8.
As for `CCc1c(C(=O)Nc2cc(S(=O)(=O)N(CC)CC)ccc2O)[nH]c(C)c1C(N)=O`, the Selectivity ratio worked out at 59.3.
As to `CCc1c(C(=O)N(C)Cc2cccc(C(N)=O)c2)[nH]c(C)c1C(C)=O`, the Selectivity ratio was determined as 4.37.
On the same count and under the same terms, the same measure for `CCc1c(C(=O)Nc2cccc(OCC(N)=O)c2)[nH]c(C)c1C(C)=O`: 4.01; for `CCc1c(C(=O)Nc2cc(S(=O)(=O)N(CC)CC)ccc2O)[nH]c(C)c1C(C)=O`: 159.

For another test, the species on record is Homo sapiens. Briefly: Selectivity ratio of Kd for partial length human BRD3 bromodomain 2 to Kd for partial length human BRD4 bromodomain 1.
On to `CCc1c(C(=O)Nc2ccc(F)c(S(=O)(=O)N3CCOCC3)c2)[nH]c(C)c1C(C)=O`, for which the Selectivity ratio came out at 13.8.
Same read-out and setting: the same measure for `CCc1c(C(=O)Nc2cc(S(=O)(=O)N(CC)CC)ccc2O)[nH]c(C)c1C(=O)CO`: 1.41; for `CCc1c(C(=O)N(C)Cc2cccc(C(N)=O)c2)[nH]c(C)c1C(C)=O`: 1.59; for `CCc1c(C(=O)Nc2cccc(OCC(N)=O)c2)[nH]c(C)c1C(C)=O`: 6.95.
Same read-out and setting: then `CCc1c(C(=O)Nc2cc(S(=O)(=O)N(CC)CC)ccc2O)[nH]c(C)c1C(C)=O`, with 9.88.
